# Measurements reported in ChEMBL document CHEMBL1151796, “Novel anticancer agents, kayeassamins C-I from the flower of Kayea assamica of Myanmar” (2008).
# Test system: PANC-1
# Assay: Cytotoxicity against human PANC1 cells in nutrient-deprived condition
# Format: functional
# Settings: not given
# Method in brief: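 PANC-1 cells seeded at 2×10^4 per well, grown 24 h in DMEM at 37 °C, 5% CO₂, PBS-washed, then switched to nutrient-deprived medium (NDM) or DMEM with serial dilutions of pure compounds (1–256 µM). Incubated 24 h, washed, then 2 h with DMEM containing 10% WST-8 and read at 450 nm. Endpoint reported as PC₁₀₀.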
row,SMILES,Cytotoxicity [µM]
1,CCCC(=O)c1c2c(c3oc(=O)cc(CCC)c3c1O)CC(C(C)(C)O)O2 (stereo not given),64
2,CC[C@H](O)c1cc(=O)oc2c(C(=O)CC(C)C)c(O)c3c(c12)OC(C)(C)C=C3,32
3,CCCC(=O)c1c(O)c(CC=C(C)C)c2oc(=O)cc(CCC)c2c1O,2
4,CCCC(=O)c1c(O)c(CC=C(C)C)c(O)c2c(-c3ccccc3)cc(=O)oc12,8
5,CCCC(=O)c1c2c(c3oc(=O)cc(-c4ccccc4)c3c1O)C=CC(C)(C)O2,>256
6,COc1cc(C[C@H]2C(=O)OC[C@@H]2Cc2ccc(OC)c(OC)c2)ccc1O [ARCTIGENIN],1
7,CCCC(=O)c1c(O)c(C/C=C(\C)CCC=C(C)C)c(O)c2c([C@@H](O)CC)cc(=O)oc12 [KAYEASSAMIN A],1
8,CCCC(=O)c1c(O)c(C/C=C(\C)CCC=C(C)C)c2oc(=O)cc([C@@H](O)CC)c2c1O [KAYEASSAMIN B],1
9,CCC(C)C(=O)c1c(O)c(C/C=C(\C)CCC=C(C)C)c2oc(=O)cc([C@@H](O)CC)c2c1O (stereo not given in full) [KAYEASSAMIN C],4
10,CC[C@H](O)c1cc(=O)oc2c(C/C=C(\C)CCC=C(C)C)c(O)c(C(=O)CC(C)C)c(O)c12 [KAYEASSAMIN D],1
11,CCCC(=O)c1c(O)c(CC=C(C)C)c2oc(=O)cc([C@@H](O)CC)c2c1O [KAYEASSAMIN E],1
12,CCC(C)C(=O)c1c(O)c(CC=C(C)C)c2oc(=O)cc([C@@H](O)CC)c2c1O (stereo not given in full) [KAYEASSAMIN F],2
13,CC[C@H](O)c1cc(=O)oc2c(CC=C(C)C)c(O)c(C(=O)CC(C)C)c(O)c12 [KAYEASSAMIN G],1
14,CCCC(=O)c1c(O)c(CC=C(C)C)c2oc(=O)cc3c2c1OC(C)C3 (stereo not given) [KAYEASSAMIN H],64
15,CCCC(=O)c1c(O)c2c(c3c([C@@H](O)CC)cc(=O)oc13)OC(C)(CCC=C(C)C)C=C2 (stereo not given in full) [KAYEASSAMIN I],64
16,CCCC(=O)c1c(O)c(CC=C(C)C)c2oc(=O)cc(-c3ccccc3)c2c1O [MAMMEA A/AC],16
17,CC(C)CC(=O)c1c2c(c3oc(=O)cc(-c4ccccc4)c3c1O)C=CC(C)(C)O2 [MAMMEIGIN],32

# Test system: PANC-1
# Assay: Cytotoxicity against human PANC1 cells in nutrient-deprived condition assessed as complete preferential cell death at 1 uM
# Format: functional, cell-based
# Settings: TDE = time-dependent effect
# Method in brief: (§1)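 PANC-1 cells (2×10^4 per well, 24 h preculture in DMEM, 37 °C, 5% CO₂) were PBS-washed and exposed in NDM or DMEM for 3, 6, 9, 12 and 24 h. Morphology was checked by phase-contrast microscopy at 20×. Cells were then washed and given 2 h of 10% WST-8 in DMEM, with absorbance read at 450 nm. Viability was taken from the mean of three wells.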
row,SMILES,Activity
1,CC[C@H](O)c1cc(=O)oc2c(C/C=C(\C)CCC=C(C)C)c(O)c(C(=O)CC(C)C)c(O)c12 [KAYEASSAMIN D],tde

# Test system: PANC-1
# Assay: Cytotoxicity against human PANC1 cells in nutrient-deprived condition assessed as preferential cell death within 3 hrs
# Format: functional, cell-based
# Settings: not given
# Method in brief: as §1
row,SMILES,Activity
1,CCCC(=O)c1c(O)c(CC=C(C)C)c2oc(=O)cc([C@@H](O)CC)c2c1O [KAYEASSAMIN E],Dose-dependent effect

# Same assay, conditions: TDE = time-dependent effect
row,SMILES,Activity
1,CC[C@H](O)c1cc(=O)oc2c(CC=C(C)C)c(O)c(C(=O)CC(C)C)c(O)c12 [KAYEASSAMIN G],tde
